Here are results for six compounds from ChEMBL document CHEMBL3272208, “(Vinylaryloxy)acetic acids. A new class of diuretic agents. 3. ((2-Nitro-1-alkenyl)aryloxy)acetic acids” (1976).

Assay [1] relates to Canis familiaris. Briefly: Diuretic activity in mongrel dog assessed as volume of excreted urine at 1 mg/kg, iv measured between 15 to 45 mins after dosage (reference value: 1 to 4 ml/min). It is filed as functional, Canis lupus familiaris. In short, it runs like this: (§1)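 Compounds were given iv to dogs as Na salts in H2O. […] The baseline is the mean of two 15-min periods before dosing. The response is the mean of two consecutive 15-min periods of maximal Na+ excretion, usually 15–45 min post-dose. Na+, K+ and Cl- are in μequiv/min and urine volume in ml/min, reported as control/drug.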

For assay [2], the system named is Canis familiaris. Briefly: Diuretic activity in mongrel dog assessed as potassium level in excreted urine at 1 mg/kg, iv measured between 15 to 45 mins after dosage (reference value: 6 to 47 uequiv/min). The assay is classed as functional, Canis lupus familiaris. Put shortly: as §1
Assay [3] concerns Canis familiaris. Briefly: Diuretic activity in mongrel dog assessed as chloride level in excreted urine at 0.4 mg/kg, po measured for 6 hrs (reference value: 2 mequivalents). The assay is classed as functional, Canis lupus familiaris.
The subject of assay [4] is Canis familiaris. Briefly: Diuretic activity in mongrel dog assessed as chloride level in excreted urine at 1 mg/kg, iv measured between 15 to 45 mins after dosage (reference value: 1 to 70 uequiv/min). The assay is classed as functional, Canis lupus familiaris. Put shortly: (§2)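 Compounds were given iv to dogs as Na salts in H2O. The baseline is the mean of two 15-min periods before dosing. The response is the mean of two consecutive 15-min periods of maximal Na+ excretion, usually 15–45 min post-dose. Na+, K+ and Cl- are in μequiv/min and urine volume in ml/min, reported as control/drug.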

Assay [5] has as its system Canis familiaris. Briefly: Diuretic activity in mongrel dog assessed as sodium level in excreted urine at 0.4 mg/kg, po measured for 6 hrs (reference value: 2 mequivalents). It is filed as functional, Canis lupus familiaris.
Assay [6] relates to Canis familiaris. Briefly: Diuretic activity in mongrel dog assessed as potassium level in excreted urine at 0.4 mg/kg, po measured for 6 hrs (reference value: 1 mequivalents). The assay is classed as functional, Canis lupus familiaris.
The test system of assay [7] is Canis familiaris. Briefly: Diuretic activity in mongrel dog assessed as volume of excreted urine at 0.4 mg/kg, po measured for 6 hrs (RVb = 180 ml).
In assay [8] the test system is Canis familiaris. Briefly: Diuretic activity in mongrel dog assessed as sodium level in excreted urine at 1 mg/kg, iv measured […] after dosage (reference value: 3 to 95 uequiv/min). The assay is classed as functional, Canis lupus familiaris. In short, it runs like this: as §2
Assay [9] has as its system Canis familiaris. Briefly: Diuretic activity in mongrel dog assessed as sodium level in excreted urine at 5 mg/kg, po measured for 6 hrs (reference value: 2 mequivalents). The assay is classed as functional, Canis lupus familiaris.
Assay [10] relates to Canis familiaris. Briefly: Diuretic activity in mongrel dog assessed as volume of excreted urine at 5 mg/kg, po measured for 6 hrs (RVb = 180 ml).
The test system of assay [11] is Canis familiaris. Briefly: Diuretic activity in mongrel dog assessed as potassium level in excreted urine at 5 mg/kg, po measured for 6 hrs (reference value: 1 mequivalents). It is filed as functional, Canis lupus familiaris.
Assay [12] relates to Canis familiaris. Briefly: Diuretic activity in mongrel dog assessed as sodium level in excreted urine at 10 mg/kg, iv measured […] after dosage (reference value: 5 to 66 uequiv/min). It is filed as functional, Canis lupus familiaris. Put shortly: as §1
The subject of assay [13] is Canis familiaris. Briefly: Diuretic activity in mongrel dog assessed as volume of excreted urine at 10 mg/kg, iv measured between 15 to 45 mins after dosage (reference value: 1 to 4 ml/min). It is filed as functional, Canis lupus familiaris. Put shortly:
as §1

Assay [14] deals with Canis familiaris. Briefly: Diuretic activity in mongrel dog assessed as chloride level in excreted urine at 5 mg/kg, po measured for 6 hrs (reference value: 2 mequivalents). The assay is classed as functional, Canis lupus familiaris.
The subject of assay [15] is Canis familiaris. Briefly: Diuretic activity in mongrel dog assessed as chloride level in excreted urine at 10 mg/kg, iv measured between 15 to 45 mins after dosage (reference value: 3 to 64 uequiv/min). It is filed as functional, Canis lupus familiaris. Put shortly: as §2
Assay [16] has as its system Canis familiaris. Briefly: Diuretic activity in mongrel dog assessed as potassium level in excreted urine at 10 mg/kg, iv measured between 15 to 45 mins after dosage (reference value: 7 to 63 uequiv/min). The assay is classed as functional, Canis lupus familiaris. Put shortly:
as §1

The subject of assay [17] is Canis familiaris. Briefly: Diuretic activity in mongrel dog assessed as sodium level in excreted urine at 1 mg/kg, po measured for 6 hrs (reference value: 2 mequivalents). It is filed as functional, Canis lupus familiaris.
In assay [18] the test system is Canis familiaris. Briefly: Diuretic activity in mongrel dog assessed as potassium level in excreted urine at 0.1 mg/kg, iv measured between 15 to 45 mins after dosage (reference value: 14 uequiv/min). The assay is classed as functional, Canis lupus familiaris. Put shortly: as §1
For assay [19], the system named is Canis familiaris. Briefly: Diuretic activity in mongrel dog assessed as volume of excreted urine at 0.1 mg/kg, iv measured between 15 to 45 mins after dosage (reference value: 1 ml/min). It is filed as functional, Canis lupus familiaris. Put shortly: as §1
Assay [20] relates to Canis familiaris. Briefly: Diuretic activity in mongrel dog assessed as volume of excreted urine at 1 mg/kg, po measured for 6 hrs (RVb = 180 ml).
For assay [21], the system named is Canis familiaris. Briefly: Diuretic activity in mongrel dog assessed as chloride level in excreted urine at 0.1 mg/kg, iv measured between 15 to 45 mins after dosage (reference value: 14 uequiv/min). The assay is classed as functional, Canis lupus familiaris. Put shortly:
as §1

In assay [22] the test system is Canis familiaris. Briefly: Diuretic activity in mongrel dog assessed as potassium level in excreted urine at 1 mg/kg, po measured for 6 hrs (reference value: 1 mequivalents). The assay is classed as functional, Canis lupus familiaris.
Assay [23] has as its system Canis familiaris. Briefly: Diuretic activity in mongrel dog assessed as sodium level in excreted urine at 0.1 mg/kg, iv measured […] after dosage (reference value: 36 uequiv/min). The assay is classed as functional, Canis lupus familiaris. Put shortly: as §1
For assay [24], the system named is Canis familiaris. Briefly: Diuretic activity in mongrel dog assessed as sodium level in excreted urine at 3 mg/kg, po measured for 6 hrs (reference value: 2 mequivalents). It is filed as functional, Canis lupus familiaris.
The test system of assay [25] is Canis familiaris. Briefly: Diuretic activity in mongrel dog assessed as potassium level in excreted urine at 3 mg/kg, po measured for 6 hrs (reference value: 1 mequivalents). The assay is classed as functional, Canis lupus familiaris.
Assay [26] concerns Canis familiaris. Briefly: Diuretic activity in mongrel dog assessed as chloride level in excreted urine at 3 mg/kg, po measured for 6 hrs (reference value: 2 mequivalents). It is filed as functional, Canis lupus familiaris.
Assay [27] relates to Canis familiaris. Briefly: Diuretic activity in mongrel dog assessed as chloride level in excreted urine at 1 mg/kg, po measured for 6 hrs (reference value: 2 mequivalents). It is filed as functional, Canis lupus familiaris.
Assay [28] relates to Canis familiaris. Briefly: Diuretic activity in mongrel dog assessed as chloride level in excreted urine at 2 mg/kg, po measured for 6 hrs (reference value: 2 mequivalents). The assay is classed as functional, Canis lupus familiaris.
Assay [29] deals with Canis familiaris. Briefly: Diuretic activity in mongrel dog assessed as sodium level in excreted urine at 2 mg/kg, po measured for 6 hrs (reference value: 2 mequivalents). The assay is classed as functional, Canis lupus familiaris.
Assay [30] relates to Canis familiaris. Briefly: Diuretic activity in mongrel dog assessed as potassium level in excreted urine at 2 mg/kg, po measured for 6 hrs (reference value: 1 mequivalents). It is filed as functional, Canis lupus familiaris.
For assay [31], the system named is Canis familiaris. Briefly: Diuretic activity in mongrel dog assessed as volume of excreted urine at 2 mg/kg, po measured for 6 hrs (RVb = 180 ml).

SMILES strings stand for the structures.

Consider `C/C(=C\c1ccc(OCC(=O)O)c(Cl)c1Cl)[N+](=O)[O-]`, for which the Activity came to 11 mL/min with Canis familiaris [1]; 104 uEq/min with Canis familiaris [2]; 31 milliequivalent in the assay with Canis familiaris [3]; 2163 uEq/min with Canis familiaris [4]; 25 milliequivalent in the assay on Canis familiaris [5]; 7 milliequivalent in the assay with Canis familiaris [6]. Also, the Activity in the assay on Canis familiaris [7] turned out to be 628 mL; in the assay on Canis familiaris [8], 2128 uEq/min.
As for `C/C(=C\c1ccc(OCC(=O)O)cc1)[N+](=O)[O-]`, the Activity with Canis familiaris [9] came to 6 milliequivalent; in the assay on Canis familiaris [1] it was 2 mL/min; with Canis familiaris [2], 12 uEq/min; in the assay with Canis familiaris [10], 378 mL; in the assay on Canis familiaris [11], 2 milliequivalent; in the assay with Canis familiaris [4] it was 61 uEq/min. Also, the Activity in the assay with Canis familiaris [12] turned out to be 649 uEq/min; with Canis familiaris [13], 6 mL/min; with Canis familiaris [14] it was 4 milliequivalent; in the assay on Canis familiaris [15], 611 uEq/min; in the assay on Canis familiaris [16] it was 70 uEq/min; in the assay on Canis familiaris [8], 82 uEq/min.
For `CC(=O)C(=Cc1ccc(OCC(=O)O)c(Cl)c1Cl)C(C)=O`, the Activity was 30 milliequivalent in the assay on Canis familiaris [17]; 11 mL/min in the assay on Canis familiaris [1]; 187 uEq/min in the assay with Canis familiaris [18]; 104 uEq/min in the assay with Canis familiaris [2]; 9 mL/min in the assay on Canis familiaris [19]; 492 mL with Canis familiaris [20]. The Activity is 6 milliequivalent with Canis familiaris [6]; 1100 uEq/min with Canis familiaris [21]; 762 mL in the assay with Canis familiaris [7]; 7 milliequivalent in the assay on Canis familiaris [22]; 984 uEq/min in the assay with Canis familiaris [23].
With `COC(=O)COc1ccc(/C=C(\C)[N+](=O)[O-])c(Cl)c1Cl`, the Activity in the assay on Canis familiaris [9] worked out at 37 milliequivalent; in the assay with Canis familiaris [10], 769 mL; in the assay with Canis familiaris [11], 7 milliequivalent; in the assay with Canis familiaris [14], 47 milliequivalent.
As for `C=C(CC)C(=O)c1ccc(OCC(=O)O)c(Cl)c1Cl` [ETHACRYNIC ACID], the Activity in the assay with Canis familiaris [17] was found to be 21 milliequivalent; with Canis familiaris [24], 37 milliequivalent; in the assay on Canis familiaris [1], 6 mL/min; with Canis familiaris [2], 52 uEq/min; with Canis familiaris [25], 7 milliequivalent; in the assay with Canis familiaris [26], 42 milliequivalent. The Activity in the assay with Canis familiaris [4] turned out to be 244 uEq/min; in the assay on Canis familiaris [12], 2989 uEq/min; in the assay with Canis familiaris [13], 22 mL/min; in the assay on Canis familiaris [15], 3324 uEq/min; in the assay with Canis familiaris [22], 5 milliequivalent; in the assay on Canis familiaris [16] it was 194 uEq/min. The figures for the Activity in the assay on Canis familiaris [8] and in the assay on Canis familiaris [27] were 188 uEq/min and 26 milliequivalent, respectively.
With `C/C(=C\c1ccc(OCC(N)=O)c(Cl)c1Cl)[N+](=O)[O-]`, the Activity with Canis familiaris [28] amounted to 39 milliequivalent; in the assay with Canis familiaris [29], 25 milliequivalent; in the assay with Canis familiaris [30], 8 milliequivalent; in the assay on Canis familiaris [31] it was 485 mL.
